A selection: hits, their analogues and other compounds. The true share with any hit is near 2.4%.
Apaf1 inhib = inhibitors of human Apaf-1 apoptosome, primary screen, biochemical, DEVD-Rh110 fluorescence, uHTS; Apoptotic protease-activating factor 1 (Homo sapiens), O14727; reconstituted apoptosome caspase-3 activity; inhibition, % at 20 µM; 330,000 tested, 0.71% active; AID 489030, 2010; active = inhibition of at least 40% at 20 µM;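 also: plate controls were DMSO wells for no effect and DEVD-CHO caspase inhibitor wells for full effect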
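Medium: Hepes buffer, pH 7.5 / System: biochemical Apaf-1 apoptosome reconstitution / Measured by: Rh110 fluorescence, excitation 480 nm, emission 540 nm / Times: compound with Apaf-1, dATP, procaspase-3 30 min, then 50 min reaction, room temperature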
TCR CD3 inh = inhibitors of human TCR-CD3 interaction, primary screen, biochemical, fluorescence, TAMRA-labeled TCR probe. T-cell receptor (TCR). inhibition, % at 9.4 µM. 360,000 tested, 0.37% active. AID 651800, 2012; in the data active = inhibition above about 19%;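 also: recombinant mutant TCR 2C K166C tagged with TAMRA read by polarization; 0% = receptor in buffer alone and 100% = receptor with positive control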
GSTO1 inh = inhibitors of recombinant GSTO1, primary screen, counter-screen for RBBP9 inhibitor project, biochemical, fluorescence polarization; activity-based probe fluorescence polarization; inhibition, % at 5.96 µM; 300,000 tested, 1.1% active;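 active = inhibition above the campaign mean inhibition plus 3 SD, cut at about 35% in these data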;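 also: 0% = GSTO1-1 with DMSO and 100% = wells lacking GSTO1-1 enzyme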
TDP2 inh = human TDP2 enzyme inhibitors, primary screen, biochemical, epi absorbance, recombinant enzyme | 370,000 tested, 0.34% active | T5PNP hydrolysis, p-nitrophenol absorbance 415 nm | Tyrosyl-DNA phosphodiesterase 2 (Homo sapiens), O95551 | inhibition, % at 12.8 µM | AID 720702, 2013;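 active = inhibition above the mean of all tested compounds plus 3 SD, set per campaign, cut at about 25% in these data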;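 also: 0% = DMSO with enzyme and 100% = buffer with substrate but no TDP2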
Target sequence (O95551 whole entry, looked up): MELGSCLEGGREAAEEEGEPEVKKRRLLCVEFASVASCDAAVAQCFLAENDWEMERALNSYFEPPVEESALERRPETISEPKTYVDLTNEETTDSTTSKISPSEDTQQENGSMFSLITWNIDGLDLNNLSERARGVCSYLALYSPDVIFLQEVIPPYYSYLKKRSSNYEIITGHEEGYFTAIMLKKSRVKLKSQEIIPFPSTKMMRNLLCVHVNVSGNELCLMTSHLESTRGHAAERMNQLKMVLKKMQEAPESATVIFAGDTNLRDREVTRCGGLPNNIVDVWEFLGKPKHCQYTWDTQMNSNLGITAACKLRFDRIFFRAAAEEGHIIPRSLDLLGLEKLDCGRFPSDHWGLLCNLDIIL
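Test system: Human TDP2 enzyme | Reagent: 5 mM T5PNP | Compound dosing: 12.8 µM single point, 1% DMSO | Incubation: Enzyme reaction with compound for 2 h at 37 °C | Technique: p-Nitrophenol epi absorbance | Read-out: % inhibition relative to enzyme-containing and enzyme-free wells | Benchmarks: High control without enzyme, low control DMSO plus TDP2 | Replicates: Singlicate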
PAD4 FP inh = human PAD4 inhibitors, primary screen, biochemical, fluorescence polarization, 1536-well format; Protein-arginine deiminase type-4 (Homo sapiens), Q9UM07; recombinant PAD4, RCA probe fluorescence polarization; inhibition, % at 6.36 µM; 330,000 tested, 0.41% active;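 active = percent inhibition above a cutoff equal to the mean of all tested compounds plus 3 SD, cut at about 15% in these data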;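 also: 0% = PAD4 with RCA probe and DMSO and 100% = probe without PAD4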
SIAE inh = human SIAE inhibitors, primary screen, biochemical, fluorescence polarization, FP-Rh probe, 1536-well HTS. inhibition, % at 9.66 µM. SIAE FP-Rh probe binding. AID 1053197, 2014. 370,000 tested, 0.69% active. Sialate O-acetylesterase (Homo sapiens), Q9HAT2;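 active = inhibition above a cutoff: mean of compounds within the control limits plus 3 SD of those, cut at about 17% in these data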;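 also: 0% = plate median of compound wells and 100% = probe without SIAE protein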
Apaf-1 inh conf2 = Apaf-1 inhibitors, single-dose retest, confirmation, biochemical, fluorescence, DEVD-Rh110, 20 µM; shares compounds with Apaf1 inhib; reconstituted apoptosome, caspase-3 DEVD-Rh110 fluorescence; inhibition, % at 20 µM; 1,800 tested, 25% active; AID 504614, 2011;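 active = mean inhibition of at least 40% at 20 µM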;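 also: plate controls were DMSO wells for no effect and DEVD-CHO caspase inhibitor control wells for full effect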
Rh110 quench = Rh110 fluorescence interference by putative Apaf-1 inhibitors, confirmation, artefact control for Apaf-1 inhibitor project, biochemical, 20 µM; shares compounds with Apaf1 inhib; quenched caspase reaction; activation (fluorescence interference), % at 20 µM; 1,800 tested, under 10 active; AID 504615, 2011;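 active = signal rise of 40% or more at 20 µM, treated as a fluorescence artifact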
* = called active by the depositor; . = no result given.

SMILES	Apaf1 inhib	TCR CD3 inh	GSTO1 inh	TDP2 inh	PAD4 FP inh	SIAE inh	Apaf-1 inh conf2	Rh110 quench
CCCCn1nnnc1NCc1cc(Cl)c(OC)c(OC)c1	3	8	13	-2	-7	4	.	.
COc1ccc(C(=O)OCC(=O)c2cc(OC)ccc2OC)c(OC)c1	17	-7	4	-11	-4	1	.	.
COCCCNC(=O)c1c(N)n(-c2cccc(S(N)(=O)=O)c2)c2nc3ccccc3nc12	43*	3	-7	5	-11	-8	28	1
c1ccc2c(C[C@@H]3CNCCN3CCC34CC5CC(CC(C5)C3)C4)cccc2c1	66*	6	.	-1	-4	2	24	14
CN(CC(=O)Nc1cccc(F)c1)C(=O)C1CC(=O)N(Cc2ccccc2)C1 (stereo not drawn)	-4	1	1	-11	5	-3	.	.
COC(=O)c1c(NC(=O)c2ccc(OC(C)C)cc2)sc2c1CC(C)(C)NC2(C)C	53*	3	-2	-8	-2	-2	10	7
COC(=O)[C@@]12C[C@@H](CC(=O)NCc3cccs3)C(=O)N(Cc3ccc4c(c3)OCO4)C1=CCC(C)(C)C2	.	-5	.	1	.	1	.	.
COCCN(C(=O)CSc1nc(N)cc(=O)[nH]1)c1c(N)n(Cc2ccccc2)c(=O)[nH]c1=O	45*	4	3	9	0	6	2	4
O=C(O)c1cccc(N2C(=O)c3cccc4cccc(c34)C2=O)c1	8	-5	.	-9	.	3	.	.
Cc1c(C(=O)N(C)CCOc2ccccc2)oc2c(Cl)cccc12	45*	0	.	-8	1	4	38	12
CN(C(=O)c1cccc(NC(=O)Cc2cccc(NC(=O)C3CCN(C(=O)c4ccccc4)CC3)c2)c1)C1CCCC1	.	2	.	2	.	1	.	.
COc1ccc(CN(C)C(=O)Cc2ccc(OC)c(S(=O)(=O)N3CCOCC3)c2)cc1OC	60*	-2	.	-5	-2	-3	34	-2
CCOCCCn1c(SCC(=O)Nc2cc(C(C)(C)C)nn2-c2ccccc2)nc2ccccc2c1=O	40*	-1	6	4	-4	-4	23	8
CCN(CC(=O)Nc1ccc2c(c1)OCCO2)C(=O)/C=C/c1ccc(OC)cc1OC	64*	2	8	9	3	-8	37	15
CSCCC(NC(=O)COc1ccccc1)C(=O)N1CCC(C(N)=O)CC1 (stereo not drawn)	64*	-4	.	-4	-3	0	33	5
O=C(COc1cc2oc(=O)c3c(c2cc1Cl)CCCC3)NCc1cccnc1	9	0	22	6	-4	1	.	.
CC(=O)c1nc2ccccc2n1S(=O)(=O)c1ccc(C)cc1	-16	5	4	1	-6	3	.	.
O=C(NCCc1c[nH]c2ccccc12)/C(=C\c1cccnc1)NC(=O)c1ccccc1F	-14	11	9	-12	-1	5	.	.
CCOC(=O)/C(=C\C=C1/Sc2cc(OCC)c(OCC)cc2N1CC)C(C)=O	.	-3	-9	-3	-13	-15	.	.

Screening data from PubChem BioAssay.
